Data: ChEMBL document CHEMBL1255404, “Spread of OXA-48-encoding plasmid in Turkey and beyond” (2010)
In brackets after ≈: the same amount, converted by molar mass.

Assays:
Type in all cases: functional
Klebsiella pneumoniae [1] = assay: Antimicrobial activity against Klebsiella pneumoniae isolate KpL expressing beta-lactamase OXA-48 by Etest method
Klebsiella pneumoniae [2] = assay: Antimicrobial activity against Klebsiella pneumoniae isolate Kp11978 expressing beta-lactamase OXA-48, SHV-2a and TEM-1 by Etest method
Escherichia coli [3] = assay: Antimicrobial activity against Escherichia coli isolate J53 harboring pA-1 containing beta-lactamase OXA-48 located within transposon Tn1999 by Etest method
How it was run: (§1)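 β-Lactam MICs read with Etest strips. Strains are E. coli J53 recipient and J53 transconjugants carrying OXA-48-positive plasmids recovered from clinical enterobacterial isolates.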

Klebsiella pneumoniae [4] = assay: Antimicrobial activity against Klebsiella pneumoniae isolate KpB expressing OXA-48 and CTX-M-15 by Etest method
Escherichia coli [5] = assay: Antimicrobial activity against Escherichia coli isolate J53 harboring pBb containing beta-lactamase OXA-48 located within transposon Tn1999.2 by Etest method; how it was run: as §1
Klebsiella pneumoniae [6] = assay: Antimicrobial activity against Klebsiella pneumoniae isolate Kp3A expressing beta-lactamase OXA-48 by Etest method
How it was run: (§2)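 MICs of β-lactams read from Etest strips. The test organisms are carbapenem-resistant, OXA-48-positive clinical Enterobacteriaceae isolates recovered from Turkey, Lebanon, Egypt, France and Belgium.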

Escherichia coli [7] = assay: Antimicrobial activity against Escherichia coli isolate J53 harboring p3A containing beta-lactamase OXA-48 located within transposon Tn1999 by Etest method; how it was run: as §1
Klebsiella pneumoniae [8] = assay: Antimicrobial activity against Klebsiella pneumoniae isolate Kp4A expressing beta-lactamase OXA-48 and CTX-M-15 by Etest method
Klebsiella pneumoniae [9] = assay: Antimicrobial activity against Klebsiella pneumoniae isolate Kp5A expressing beta-lactamase OXA-48 and SHV-5 by Etest method
Klebsiella pneumoniae [10] = assay: Antimicrobial activity against Klebsiella pneumoniae isolate Kp6A expressing beta-lactamase OXA-48 and TEM-150 by Etest method
Escherichia coli [11] = assay: Antimicrobial activity against Escherichia coli isolate J53 harboring p4A containing beta-lactamase OXA-48 located within transposon Tn1999 by Etest method; how it was run: as §1
Escherichia coli [12] = assay: Antimicrobial activity against Escherichia coli isolate J53 harboring p5A containing beta-lactamase OXA-48 located within transposon Tn1999 by Etest method; how it was run: as §1
Escherichia coli [13] = assay: Antimicrobial activity against Escherichia coli isolate J53 harboring p6A containing beta-lactamase OXA-48 located within transposon Tn1999 by Etest method; how it was run: as §1
Klebsiella pneumoniae [14] = assay: Antimicrobial activity against Klebsiella pneumoniae isolate Kp7A expressing beta-lactamase OXA-48 by Etest method; how it was run: as §2
Escherichia coli [15] = assay: Antimicrobial activity against Escherichia coli isolate J53 harboring p7A containing beta-lactamase OXA-48 located within transposon Tn1999 by Etest method; how it was run: as §1
Klebsiella pneumoniae [16] = assay: Antimicrobial activity against Klebsiella pneumoniae isolate KpI-1 expressing beta-lactamase OXA-48 and CTX-M-15 by Etest method
Klebsiella pneumoniae [17] = assay: Antimicrobial activity against Klebsiella pneumoniae isolate KpI-2 expressing beta-lactamase OXA-48 and CTX-M-15 by Etest method
Escherichia coli [18] = assay: Antimicrobial activity against Escherichia coli isolate J53 harboring pI-1 containing beta-lactamase OXA-48 located within transposon Tn1999.2 by Etest method; how it was run: as §1
Escherichia coli [19] = assay: Antimicrobial activity against Escherichia coli isolate J53 harboring pI-2 containing beta-lactamase OXA-48 located within transposon Tn1999.2 by Etest method; how it was run: as §1
Klebsiella pneumoniae [20] = assay: Antimicrobial activity against Klebsiella pneumoniae isolate KpBIC expressing beta-lactamase OXA-48 by Etest method; how it was run: as §2
Escherichia coli [21] = assay: Antimicrobial activity against Escherichia coli isolate TOP10 harboring pBIC containing beta-lactamase OXA-48 located within transposon Tn1999.2 by Etest method
How it was run: (§3)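 β-Lactam MICs read with Etest strips. Strains are E. coli TOP10 host and TOP10 transformants made with plasmid DNA extract when conjugation failed. Transformants were selected on LB agar with ticarcillin 50 μg/ml.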

Klebsiella pneumoniae [22] = assay: Antimicrobial activity against Klebsiella pneumoniae isolate KpE expressing beta-lactamase OXA-48 and CTX-M-15 by Etest method
Escherichia coli [23] = assay: Antimicrobial activity against Escherichia coli isolate J53 harboring pE containing beta-lactamase OXA-48 located within transposon Tn1999.2 by Etest method; how it was run: as §1
Klebsiella pneumoniae [24] = assay: Antimicrobial activity against Klebsiella pneumoniae isolate KpBEL expressing beta-lactamase OXA-48 by Etest method; how it was run: as §2
Escherichia coli [25] = assay: Antimicrobial activity against Escherichia coli isolate J53 harboring pBEL containing beta-lactamase OXA-48 located within transposon Tn1999.2 by Etest method; how it was run: as §1
Escherichia coli [26] = assay: Antimicrobial activity against Escherichia coli isolate J53 harboring pL containing beta-lactamase OXA-48 located within transposon Tn1999.2 by Etest method; how it was run: as §1
Providencia rettgeri = assay: Antimicrobial activity against Providencia rettgeri isolate expressing beta-lactamase OXA-48 and TEM-101 by Etest method
Escherichia coli [27] = assay: Antimicrobial activity against Escherichia coli isolate TOP10 harboring pPR containing beta-lactamase and TEM-101 by Etest method; how it was run: as §3
Enterobacter cloacae [28] = assay: Antimicrobial activity against Enterobacter cloacae isolate 1 expressing beta-lactamase OXA-48 and SHV-5 by Etest method
Escherichia coli [29] = assay: Antimicrobial activity against Escherichia coli isolate J53 harboring pEnc1 containing beta-lactamase OXA-48 located within transposon Tn1999 by Etest method; how it was run: as §1
Enterobacter cloacae [30] = assay: Antimicrobial activity against Enterobacter cloacae isolate 2 expressing beta-lactamase OXA-48 and SHV-5 by Etest method
Escherichia coli [31] = assay: Antimicrobial activity against Escherichia coli isolate J53 harboring pEnc2 containing beta-lactamase OXA-48 located within transposon Tn1999 by Etest method; how it was run: as §1
Citrobacter freundii = assay: Antimicrobial activity against Citrobacter freundii isolate expressing beta-lactamase OXA-48 by Etest method
Escherichia coli [32] = assay: Antimicrobial activity against Escherichia coli isolate J53 harboring pCF containing beta-lactamase OXA-48 located within transposon Tn1999 by Etest method; how it was run: as §1
Escherichia coli [33] = assay: Antimicrobial activity against Escherichia coli isolate A expressing beta-lactamase OXA-48 and TEM-150 by Etest method
Escherichia coli [34] = assay: Antimicrobial activity against Escherichia coli isolate J53 harboring pEcA containing beta-lactamase OXA-48 located within transposon Tn1999.2 by Etest method; how it was run: as §1
Escherichia coli [35] = assay: Antimicrobial activity against Escherichia coli isolate J53 by Etest method; how it was run: as §1
Escherichia coli [36] = assay: Antimicrobial activity against Escherichia coli isolate TOP10 by Etest method; how it was run: as §3

Row | Structure (SMILES) | MIC (Klebsiella pneumoniae [1]) [µg/mL] | MIC (Klebsiella pneumoniae [4]) [µg/mL] | MIC (Escherichia coli [5]) [µg/mL] | MIC (Klebsiella pneumoniae [6]) [µg/mL] | MIC (Escherichia coli [7]) [µg/mL] | MIC (Escherichia coli [11]) [µg/mL] | MIC (Escherichia coli [12]) [µg/mL] | MIC (Escherichia coli [13]) [µg/mL] | MIC (Klebsiella pneumoniae [14]) [µg/mL] | MIC (Escherichia coli [15]) [µg/mL] | MIC (Escherichia coli [18]) [µg/mL] | MIC (Escherichia coli [19]) [µg/mL] | MIC (Klebsiella pneumoniae [20]) [µg/mL] | MIC (Escherichia coli [23]) [µg/mL] | MIC (Klebsiella pneumoniae [24]) [µg/mL] | MIC (Escherichia coli [25]) [µg/mL] | MIC (Escherichia coli [26]) [µg/mL] | MIC (Escherichia coli [27]) [µg/mL] | MIC (Escherichia coli [32]) [µg/mL] | MIC (Escherichia coli [34]) [µg/mL] | also measured
1 | C[C@@H](O)[C@H]1C(=O)N2C(C(=O)O)=C(S[C@@H]3CN[C@H](C(=O)Nc4cccc(C(=O)O)c4)C3)[C@H](C)[C@H]12 | > 16 | > 32 | 0.25 (≈ 0.526 µM) | > 32 | 0.25 (≈ 0.526 µM) | 0.12 (≈ 0.252 µM) | 0.12 (≈ 0.252 µM) | 0.12 (≈ 0.252 µM) | > 32 | 0.19 (≈ 0.4 µM) | 0.25 (≈ 0.526 µM) | 0.25 (≈ 0.526 µM) | 2 (≈ 4.21 µM) | 3 (≈ 6.31 µM) | 4 (≈ 8.41 µM) | 2 (≈ 4.21 µM) | 4 (≈ 8.41 µM) | 0.75 (≈ 1.58 µM) | 0.25 (≈ 0.526 µM) | 0.25 (≈ 0.526 µM) | MIC (Klebsiella pneumoniae [2]): 64 µg/mL (≈ 135 µM); MIC (Escherichia coli [3]): 0.19 µg/mL (≈ 0.4 µM); MIC (Klebsiella pneumoniae [8]): > 32 µg/mL; MIC (Klebsiella pneumoniae [9]): > 32 µg/mL; MIC (Klebsiella pneumoniae [10]): > 32 µg/mL; MIC (Klebsiella pneumoniae [16]): 24 µg/mL (≈ 50.5 µM); MIC (Klebsiella pneumoniae [17]): 24 µg/mL (≈ 50.5 µM); MIC (Escherichia coli [21]): 0.5 µg/mL (≈ 1.05 µM); MIC (Klebsiella pneumoniae [22]): 3 µg/mL (≈ 6.31 µM); MIC (Providencia rettgeri): > 32 µg/mL; MIC (Enterobacter cloacae [28]): 0.5 µg/mL (≈ 1.05 µM); MIC (Escherichia coli [29]): 0.125 µg/mL (≈ 0.263 µM); MIC (Enterobacter cloacae [30]): 0.75 µg/mL (≈ 1.58 µM); MIC (Escherichia coli [31]): 0.19 µg/mL (≈ 0.4 µM); MIC (Citrobacter freundii): > 32 µg/mL; MIC (Escherichia coli [33]): > 32 µg/mL; MIC (Escherichia coli [35]): 0.06 µg/mL (≈ 0.126 µM); MIC (Escherichia coli [36]): 0.06 µg/mL (≈ 0.126 µM)
2 | CO/N=C(\C(=O)N[C@@H]1C(=O)N2C(C(=O)[O-])=C(C[N+]3(C)CCCC3)CS[C@H]12)c1csc(N)n1 | 0.12 (≈ 0.25 µM) | > 512 | < 0.5 | 0.5 (≈ 1.04 µM) |  | 0.12 (≈ 0.25 µM) | 0.12 (≈ 0.25 µM) | 0.12 (≈ 0.25 µM) | 0.5 (≈ 1.04 µM) | 0.5 (≈ 1.04 µM) | 0.12 (≈ 0.25 µM) | 0.12 (≈ 0.25 µM) | 0.5 (≈ 1.04 µM) | 0.12 (≈ 0.25 µM) | 0.12 (≈ 0.25 µM) | 0.12 (≈ 0.25 µM) | 0.06 (≈ 0.125 µM) | 0.5 (≈ 1.04 µM) | 0.12 (≈ 0.25 µM) | 0.12 (≈ 0.25 µM) | MIC (Escherichia coli [21]): 0.5 µg/mL (≈ 1.04 µM); MIC (Escherichia coli [35]): 0.03 µg/mL (≈ 0.0624 µM)
3 | C[C@H]1[C@H](NC(=O)/C(=N\OC(C)(C)C(=O)O)c2csc(N)n2)C(=O)N1S(=O)(=O)O [AZTREONAM] | 0.06 (≈ 0.138 µM) |  | < 0.12 | 0.06 (≈ 0.138 µM) | 0.06 (≈ 0.138 µM) | 0.06 (≈ 0.138 µM) | 0.06 (≈ 0.138 µM) | 0.06 (≈ 0.138 µM) | 0.06 (≈ 0.138 µM) | 0.06 (≈ 0.138 µM) | 0.06 (≈ 0.138 µM) | 0.06 (≈ 0.138 µM) | 0.06 (≈ 0.138 µM) | 0.06 (≈ 0.138 µM) | 0.06 (≈ 0.138 µM) | 0.06 (≈ 0.138 µM) | 0.06 (≈ 0.138 µM) | 0.06 (≈ 0.138 µM) | 0.06 (≈ 0.138 µM) | 0.06 (≈ 0.138 µM) | MIC (Escherichia coli [29]): 0.06 µg/mL (≈ 0.138 µM); MIC (Escherichia coli [31]): 0.06 µg/mL (≈ 0.138 µM)
